Published values pooled from the literature.
Cell line: SW-620
Effect on: cell growth or viability

| SMILES | method | tested at | time | endpoint | value |
| --- | --- | --- | --- | --- | --- |
| O=C(/C=C/c1ccc2ncn(Cc3ccccc3)c(=O)c2c1)NO | SRB | – | 48 h | IC50 | 1.52 µM |
| Cc1cc(C)n(C(=S)[S][Au][PH](CCCCCC[PH]([Au][S]C(=S)n2nc(C)cc2C)(c2ccccc2)c2ccccc2)(c2ccccc2)c2ccccc2)n1 | – | – | – | GI50 | 1.26 µM |
| O=C(/C=C/c1ccc2c(=O)n(Cc3ccc(Cl)cc3)cnc2c1)NO | SRB | – | 48 h | IC50 | 0.671 µM |
| COc1ccc(C(=O)/C=C/c2ccc3c(c2)OCCO3)cc1S(N)(=O)=O | SRB | 10 µM | – | inhibition | 68% |
| CCn1cnc2cc(/C=C/C(=O)NO)ccc2c1=O | SRB | – | 48 h | IC50 | 2.97 µM |
| CC[C@H](C)C(=O)O[C@H]1CCC=C2C=C[C@H](C)[C@H](CC[C@@H]3C[C@@H](O)CC(=O)O3)[C@H]21 | SRB | – | 72 h | IC50 | 0.48 µg/mL |
| CC(=O)Nc1cccc(-n2c(=O)n(C3CC3)c(=O)c3c(Nc4ccc(I)cc4F)n(C)c(=O)c(C)c32)c1 | resazurin | 50 nM | 72 h | viability | 25.7% |
| COc1ccc(C(=O)/C=C/c2cccc(Br)c2)cc1S(N)(=O)=O | SRB | 10 µM | – | inhibition | 120% |
| COc1cccc(Oc2ccccc2NC(=O)CNC(=O)c2cccc3ccccc23)c1 | SRB | – | 48 h | GI50 | 0.166 µM |
| COc1ccc(C(=O)/C=C/c2cccc(Cl)c2Cl)cc1S(N)(=O)=O | SRB | 10 µM | – | inhibition | 147% |
| O=C(O)C[C@H](O)C[C@H](O)/C=C/c1c(C2CC2)nc2ccccc2c1-c1ccc(F)cc1 | SRB | – | 72 h | IC50 | 0.54 µg/mL |
| O=C(/C=C/c1ccc2ncn(Cc3ccc(Cl)cc3)c(=O)c2c1)NO | SRB | – | 48 h | IC50 | 2.57 µM |
| CC(C)C[C@H](NC(=O)[C@H](Cc1ccccc1)NC(=O)c1cnccn1)B(O)O | ATP luminescence | – | – | IC50 | 0.009 µM |
| COc1ccc(C(=O)/C=C/c2ccccc2Br)cc1S(N)(=O)=O | SRB | 10 µM | – | inhibition | 146% |
| O=C(/C=C/c1ccc2c(=O)n(Cc3ccccc3)cnc2c1)NO | SRB | – | 48 h | IC50 | 1.13 µM |
